Results from ChEMBL document CHEMBL1129247, “Dihydrobenzofuran analogues of hallucinogens. 3. Models of 4-substituted (2,5-dimethoxyphenyl)alkylamine derivatives with rigidified methoxy groups” (J Med Chem, 1996).

How the values were obtained:
[1] = biological target: T1, 5-hydroxytryptamine receptor 1A (Rattus norvegicus, UniProt P19327); assay: Binding affinity towards rat hippocampal 5-hydroxytryptamine 1A receptor using [3H]8-OH-DPAT as radioligand; assay type: tissue-based, Hippocampus
T1 sequence (P19327 whole entry): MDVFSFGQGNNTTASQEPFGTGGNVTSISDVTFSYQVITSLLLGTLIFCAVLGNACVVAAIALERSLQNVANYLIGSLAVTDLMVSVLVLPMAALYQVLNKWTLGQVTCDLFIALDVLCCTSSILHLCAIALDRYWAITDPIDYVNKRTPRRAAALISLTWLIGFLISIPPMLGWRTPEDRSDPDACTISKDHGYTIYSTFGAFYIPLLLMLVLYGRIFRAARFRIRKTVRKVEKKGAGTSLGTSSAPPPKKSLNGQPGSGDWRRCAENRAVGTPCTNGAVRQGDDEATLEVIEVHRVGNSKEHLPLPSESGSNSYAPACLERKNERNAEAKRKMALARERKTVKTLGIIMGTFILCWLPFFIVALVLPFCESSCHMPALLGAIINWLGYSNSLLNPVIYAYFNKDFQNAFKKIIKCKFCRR
Summary of the method: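 Hippocampus pooled from male Sprague–Dawley rats (175–199 g), homogenised in sucrose and frozen. Membranes washed and preincubated twice at 37 °C in Tris HCl pH 7.4 with EDTA, ascorbate and pargyline. Assay: 0.75 nM [3H]-8-OH-DPAT, 200–400 μg protein, 15 min at 37 °C, GF/C filtration. Nonspecific binding: 10 μM 5-HT. Run in triplicate; expressed as Ki.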

[2] = biological target: T2, 5-hydroxytryptamine receptor 2C (Homo sapiens, UniProt P28335); assay: Agonistic activity at cloned human 5-hydroxytryptamine 2C receptor using [125I]DOI as radioligand; assay type: functional
T2 sequence (P28335 whole entry): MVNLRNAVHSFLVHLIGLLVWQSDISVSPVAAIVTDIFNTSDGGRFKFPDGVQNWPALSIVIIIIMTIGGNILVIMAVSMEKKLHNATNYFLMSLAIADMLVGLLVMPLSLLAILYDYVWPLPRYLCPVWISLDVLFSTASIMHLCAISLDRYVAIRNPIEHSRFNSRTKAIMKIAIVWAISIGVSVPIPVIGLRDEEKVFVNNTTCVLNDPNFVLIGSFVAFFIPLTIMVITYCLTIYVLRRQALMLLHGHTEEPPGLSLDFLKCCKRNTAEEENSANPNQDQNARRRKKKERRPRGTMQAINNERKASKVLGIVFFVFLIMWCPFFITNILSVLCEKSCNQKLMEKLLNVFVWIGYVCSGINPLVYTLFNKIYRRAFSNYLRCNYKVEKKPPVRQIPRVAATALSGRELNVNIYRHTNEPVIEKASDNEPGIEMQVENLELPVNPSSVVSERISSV
Summary of the method: (§1)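 AV12 hamster fibroblast membranes stably expressing the human receptor. Final buffer: 10 μM pargyline, 9.75 mM MgCl2, 0.5 mM EDTA, 0.1% Na ascorbate, 50 mM Tris HCl pH 7.4. [125I]DOI was at about 0.07–0.15 nM, with about 40 μg (2A) or 30 μg (2C) protein, for 30 min at 37 °C. Nonspecific binding: 1 μM ketanserin (2A) or 10 μM mianserin (2C). Read by filtration and gamma counting.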

[3] = biological target: T3, 5-hydroxytryptamine receptor 2B (Homo sapiens, UniProt P41595); assay: Antagonistic activity at cloned human 5-hydroxytryptamine 2B receptor using [3H]rauwolscine as radioligand; assay type: functional
T3 sequence (P41595 whole entry): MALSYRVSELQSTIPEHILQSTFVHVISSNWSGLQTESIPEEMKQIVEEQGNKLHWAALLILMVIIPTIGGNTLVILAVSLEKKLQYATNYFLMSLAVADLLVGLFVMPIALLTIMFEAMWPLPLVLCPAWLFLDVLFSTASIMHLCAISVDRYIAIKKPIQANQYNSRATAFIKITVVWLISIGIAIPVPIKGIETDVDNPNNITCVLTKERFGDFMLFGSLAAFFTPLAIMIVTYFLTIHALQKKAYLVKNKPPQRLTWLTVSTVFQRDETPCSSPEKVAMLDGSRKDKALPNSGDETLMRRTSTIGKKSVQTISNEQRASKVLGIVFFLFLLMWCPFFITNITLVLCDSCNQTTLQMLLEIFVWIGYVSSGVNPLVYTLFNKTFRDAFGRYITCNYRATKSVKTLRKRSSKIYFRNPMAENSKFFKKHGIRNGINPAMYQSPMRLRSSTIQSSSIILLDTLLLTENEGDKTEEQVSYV
Summary of the method: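 Human 5-HT2B membranes from stably transformed AV12 cells in Tris HCl pH 7.4. Competition against 2 nM [3H]rauwolscine (final), with 500 nM efaroxan to mask α2 sites, in 50 mM Tris HCl pH 7.4. Incubated 20 min at 37 °C, then filtered. Nonspecific binding with 10 μM 1-naphthylpiperazine.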

Rattus norvegicus [4] = species: Rattus norvegicus; assay: Effective dose for behavioral activity or hallucinogenic potential in drug discrimination studies in LSD(d-lysergic acid N,N-diethylamide) trained rats; assay type: functional; parameters: unit not given here
Summary of the method: (§2)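 Male Sprague–Dawley rats (200–220 g) trained in a two-lever, FR50 food task to tell LSD tartrate (0.08 mg/kg ip) from saline. Test drugs were given ip in 0.9% saline 30 min before extinction sessions. The first lever reaching 50 presses was scored; no completion within 5 min counted as disruption.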

[5] = biological target: T4, 5-hydroxytryptamine receptor 2A (Homo sapiens, UniProt P28223); assay: Antagonistic activity at cloned human 5-hydroxytryptamine 2A receptor using [3H]ketanserin as radioligand; assay type: functional
T4 sequence (P28223 whole entry): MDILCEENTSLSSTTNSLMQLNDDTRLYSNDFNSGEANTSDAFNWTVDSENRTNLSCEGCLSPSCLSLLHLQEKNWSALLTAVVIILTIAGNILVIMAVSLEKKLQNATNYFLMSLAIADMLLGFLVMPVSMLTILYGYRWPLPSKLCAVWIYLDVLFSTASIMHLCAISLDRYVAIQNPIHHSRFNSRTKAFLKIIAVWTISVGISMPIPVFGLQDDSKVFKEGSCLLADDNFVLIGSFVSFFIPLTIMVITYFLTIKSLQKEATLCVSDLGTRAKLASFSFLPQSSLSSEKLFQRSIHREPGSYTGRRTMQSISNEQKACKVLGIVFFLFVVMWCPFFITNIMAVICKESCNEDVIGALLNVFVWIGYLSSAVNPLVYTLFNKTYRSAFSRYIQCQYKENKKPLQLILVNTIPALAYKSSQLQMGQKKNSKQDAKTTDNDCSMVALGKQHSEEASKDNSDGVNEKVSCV
Summary of the method: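 Human 5-HT2A expressed in AV12 cell membranes. The 0.8 mL assay held 50 mM Tris HCl, 100 nM prazosin to block α1 sites, 0.4–0.5 nM [3H]ketanserin and varying competitor, final pH 7.6. Incubated 15 min at 37 °C, then filtered and washed. Mianserin 3 μM defined nonspecific binding. Read by liquid scintillation.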

[6] = biological target: 5-hydroxytryptamine receptor 2A (Rattus norvegicus, UniProt P14842); assay: Binding affinity towards rat cortical 5-hydroxytryptamine 2A receptor using [3H]ketanserin as radioligand
Chain of 5-hydroxytryptamine receptor 2A (Rattus norvegicus, UniProt P14842) (P14842 whole entry): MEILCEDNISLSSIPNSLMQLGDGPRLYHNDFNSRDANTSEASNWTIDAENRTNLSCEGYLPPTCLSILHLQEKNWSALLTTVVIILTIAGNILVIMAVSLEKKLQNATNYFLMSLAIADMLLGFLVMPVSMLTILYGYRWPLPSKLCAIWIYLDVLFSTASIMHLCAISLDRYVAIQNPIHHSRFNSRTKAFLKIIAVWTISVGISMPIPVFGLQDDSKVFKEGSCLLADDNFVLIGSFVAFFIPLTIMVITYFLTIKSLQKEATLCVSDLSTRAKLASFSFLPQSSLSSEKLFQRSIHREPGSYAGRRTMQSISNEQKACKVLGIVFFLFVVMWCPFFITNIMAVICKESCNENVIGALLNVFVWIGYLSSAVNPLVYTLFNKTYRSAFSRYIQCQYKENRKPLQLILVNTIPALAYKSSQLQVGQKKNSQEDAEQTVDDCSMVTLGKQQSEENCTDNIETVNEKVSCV

[7] = biological target: T3, 5-hydroxytryptamine receptor 2B; assay: Agonistic activity at cloned human 5-hydroxytryptamine 2B receptor using [3H]-5-HT as radioligand; assay type: functional
Summary of the method: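 Membranes from AV12 hamster fibroblasts stably expressing human 5-HT2B, lysed hypotonically in 50 mM Tris HCl pH 7.4. Competition against about 2 nM [3H]-5-HT (free level measured) in 50 mM Tris, 3 mM CaCl2, 10 μM pargyline, 0.1% ascorbic acid, pH 7.4. Drug dilutions spanned 6 log units. About 100-150 μg protein per tube, 15 min at 37 °C, in triplicate. Nonspecific binding with 10 μM 5-HT or 1-NP. Filtration, then scintillation counting.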

[8] = biological target: T2, 5-hydroxytryptamine receptor 2C; assay: Antagonistic activity at cloned human 5-hydroxytryptamine 2C receptor using [3H]mesulergine as radioligand; assay type: functional
Summary of the method: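 AV12 membranes expressing human 5-HT2C. The 0.8 mL assay held 0.74–0.82 nM [3H]mesulergine, varying competitor and Tris HCl, final pH 7.6. Incubated 30 min at 37 °C, then filtered, washed and counted by liquid scintillation. Mianserin defined nonspecific binding.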

[9] = biological target: T4, 5-hydroxytryptamine receptor 2A; assay: Agonistic activity at cloned human 5-hydroxytryptamine 2A receptor using [125I]DOI as radioligand; assay type: functional; summary of the method: as §1
Rattus norvegicus [10] = species: Rattus norvegicus; assay: Effective dose in Drug Discrimination studies in LSD(d-lysergic acid N,N-diethylamide) trained rats. No. of animals tested 15; assay type: functional; summary of the method: as §2

| SMILES | Ki [1] [nM] | ED50 (Rattus norvegicus [4]) | Ki [6] [nM] | further results |
| --- | --- | --- | --- | --- |
| CC(N)Cc1c2c(c(Br)c3c1OCC3)OCC2 (stereo unspecified) | 4.3 | 61 | 18 | Ki [2]: 0.3 nM; Ki [3]: 1.15 nM; Ki [5]: 10.7 nM; Ki [7]: 1.6 nM; Ki [8]: 2.28 nM; Ki [9]: 0.48 nM |
| CCN(CC)C(=O)[C@@H]1C=C2c3cccc4[nH]cc(c34)C[C@H]2N(C)C1 [LYSERGIDE] | – | – | – | ED50 (Rattus norvegicus [10]): 40 µmol/kg |
| COc1cc(CC(C)N)c(OC)cc1Br (stereo unspecified) [BROLAMFETAMINE] | 6.1 | – | – | – |
| COc1cc(Br)c2c(c1CC(C)N)CCO2 (stereo unspecified) | – | 570 | – | – |
| NCCc1c2c(c(Br)c3c1OCC3)OCC2 | 0.8 | – | 34 | – |
| CC(N)Cc1c2c(cc3c1OCC3)OCC2 (stereo unspecified) | 29 | 64000 | 2010 | – |
| Cc1c2c(c(CC(C)N)c3c1OCC3)OCC2 (stereo unspecified) | – | 780 | – | – |
| NCCc1c2c(cc3c1OCC3)OCC2 | 5.2 | 1430 | 2300 | – |
